pIC50: −log10 of the molar value.
How the values were obtained:
HeLa [1] = test: Antiviral activities in a cell culture HIV-1 infectivity inhibition assay using HeLa cells; format: functional; conditions: Homo sapiens
HeLa [2] = test: Antiviral activities in a cell culture HIV-1 infectivity inhibition assay using HeLa cells plus 50% normal human serum; format: functional
[3] = biological target: C-C chemokine receptor type 5 (Homo sapiens, UniProt P51681); test: Inhibitory concentration for displacement of [125I]-MIP-1 alpha from recombinant human CC chemokine receptor 5 (CCR5) expressed in CHO cell; format: cell-based
How it was run: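 Competitive binding to CCR5 on CHO cell membranes, read as displacement of [125I]-labeled MIP-1α. IC50 values are means of triplicate determinations. Standard errors were normally <15% within an assay. Assay-to-assay variation was within ±2-fold, judged from a standard compound.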

Chain of C-C chemokine receptor type 5 (P51681 whole entry): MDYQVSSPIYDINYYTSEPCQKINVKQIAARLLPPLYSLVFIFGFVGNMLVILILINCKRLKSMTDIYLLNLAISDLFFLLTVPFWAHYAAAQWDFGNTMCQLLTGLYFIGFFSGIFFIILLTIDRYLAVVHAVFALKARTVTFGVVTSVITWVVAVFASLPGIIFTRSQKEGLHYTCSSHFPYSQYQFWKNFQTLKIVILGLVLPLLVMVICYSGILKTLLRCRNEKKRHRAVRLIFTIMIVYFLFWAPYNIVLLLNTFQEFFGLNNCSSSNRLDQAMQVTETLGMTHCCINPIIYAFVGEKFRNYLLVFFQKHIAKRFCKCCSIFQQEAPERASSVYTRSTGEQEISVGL

| SMILES | IC90 (HeLa [1]) [nM] | pIC50 [3] | IC90 (HeLa [2]) [nM] |
| --- | --- | --- | --- |
| CCn1nc(Cc2ccc(OC)c(C#N)c2)cc1C1CCN(C[C@H]2CN([C@@H](C(=O)O)C(C)(C)C)C[C@@H]2c2cccc(F)c2)CC1 | < 0.14 | 9.05 | 33 |
| CCn1nc(Cc2cccc(C#N)c2)cc1C1CCN(C[C@H]2CN([C@@H](C(=O)O)C(C)C)C[C@@H]2c2cccc(F)c2)CC1 | 3.7 | 8.77 | 100 |
| CCn1nc(Cc2ccc(S(=O)(=O)c3ccccc3)cc2)cc1C1CCN(C[C@H]2CN([C@@H](C(=O)O)C3CCCCC3)C[C@@H]2c2cccc(F)c2)CC1 | 0.4 | 9.10 | 33 |
| CCn1nc(Cc2ccc(O)cc2)cc1C1CCN(C[C@H]2CN([C@@H](C(=O)O)C(C)(C)C)C[C@@H]2c2cccc(F)c2)CC1 | 0.4 | 8.96 | 11 |
| CCn1nc(Cc2ccc3c(c2)OCO3)cc1C1CCN(C[C@H]2CN([C@@H](C(=O)O)C(C)(C)C)C[C@@H]2c2cccc(F)c2)CC1 | < 0.14 | 9.15 | 33 |
| CCn1nc(Cc2ccc(F)c(F)c2)cc1C1CCN(C[C@H]2CN([C@@H](C(=O)O)C(C)C)C[C@@H]2c2cccc(F)c2)CC1 | 3.7 | 8.96 | 300 |
| CCCCOc1ccc(Cc2cc(C3CCN(C[C@H]4CN([C@@H](C(=O)O)C(C)(C)C)C[C@@H]4c4cccc(F)c4)CC3)n(CC)n2)cc1 | 1.2 | 9.10 | 33 |
| CCn1nc(Cc2ccc(S(C)(=O)=O)cc2)cc1C1CCN(C[C@H]2CN([C@@H](C(=O)O)C3CCCCC3)C[C@@H]2c2cccc(F)c2)CC1 | 0.4 | 8.64 | 11 |
| CCn1nc(Cc2ccc(OC)c(C#N)c2)cc1C1CCN(C[C@H]2CN([C@@H](C(=O)O)C(C)C)C[C@@H]2c2cccc(F)c2)CC1 | 1.2 | 9.10 | 300 |
| CCn1nc(Cc2ccc(C#N)cc2)cc1C1CCN(C[C@H]2CN([C@@H](C(=O)O)C3CCCCC3)C[C@@H]2c2cccc(F)c2)CC1 | 0.4 | 8.77 | 11 |
| CC[C@H](C)[C@H](C(=O)O)N1C[C@H](CN2CCC(c3cc(Cc4cc(C(F)(F)F)cc(C(F)(F)F)c4)nn3CC)CC2)[C@@H](c2cccc(F)c2)C1 | 11 | 8.68 | > 300 |
| CCn1nc(Cc2ccc(OCc3ccccc3)cc2)cc1C1CCN(C[C@H]2CN([C@@H](C(=O)O)C(C)(C)C)C[C@@H]2c2cccc(F)c2)CC1 | 3.7 | 8.96 | 300 |
| CCn1nc(Cc2ccc(O)cc2)cc1C1CCN(C[C@H]2CN([C@@H](C(=O)O)C3CCCCC3)C[C@@H]2c2cccc(F)c2)CC1 | 11 | 9.30 | 33 |

Further lines, with some results ahead:

| IC90 (HeLa [1]) [nM] | pIC50 [3] | SMILES | IC90 (HeLa [2]) [nM] |
| --- | --- | --- | --- |
| < 0.14 | 8.89 | CC[C@H](C)[C@H](C(=O)O)N1C[C@H](CN2CCC(c3cc(Cc4ccc(C#N)cc4)nn3CC)CC2)[C@@H](c2cccc(F)c2)C1 | 3.7 |
| < 0.14 | 9.52 | CC[C@H](C)[C@H](C(=O)O)N1C[C@H](CN2CCC(c3cc(Cc4ccc(OC(F)F)cc4)nn3CC)CC2)[C@@H](c2cccc(F)c2)C1 | 11 |
| < 0.14 | 9.70 | CC[C@@H](C)[C@H](C(=O)O)N1C[C@H](CN2CCC(c3cc(Cc4ccc5ccccc5c4)nn3CC)CC2)[C@@H](c2cccc(F)c2)C1 | 300 |
| 11 | 8.66 | CCn1nc(Cc2ccccc2F)cc1C1CCN(C[C@H]2CN([C@@H](C(=O)O)C(C)C)C[C@@H]2c2cccc(F)c2)CC1 | > 300 |
| 1.2 | 9.40 | CC[C@H](C)[C@H](C(=O)O)N1C[C@H](CN2CCC(c3cc(Cc4ccc(Oc5ccccc5)cc4)nn3CC)CC2)[C@@H](c2cccc(F)c2)C1 | 100 |
| 0.4 | 9.52 | CC[C@H](C)[C@H](C(=O)O)N1C[C@H](CN2CCC(c3cc(Cc4ccc(-c5ccccc5)cc4)nn3CC)CC2)[C@@H](c2cccc(F)c2)C1 | 33 |
